# Test results taken from ChEMBL document CHEMBL4007408, “Identification of Novel Triazole-Based Nicotinamide Phosphoribosyltransferase (NAMPT) Inhibitors Endowed with Antiproliferative and Antiinflammatory Activity” (J Med Chem, 2017).
# Active and inactive are the calls of the source. The calls are words filed in the database; no cut-off is given here.
# Tests used:
# [1] = target: Nicotinamide phosphoribosyltransferase (Mus musculus, UniProt Q99KQ4); assay: Inhibition of recombinant mouse NAMPT expressed in bacterial expression system using nicotinamide as substrate after 1 hr by fluorescence based NMNAT-3 enzyme coupled assay; conditions: read-out: IC50
# Nicotinamide phosphoribosyltransferase (Mus musculus, UniProt Q99KQ4), sequence (Q99KQ4 whole entry): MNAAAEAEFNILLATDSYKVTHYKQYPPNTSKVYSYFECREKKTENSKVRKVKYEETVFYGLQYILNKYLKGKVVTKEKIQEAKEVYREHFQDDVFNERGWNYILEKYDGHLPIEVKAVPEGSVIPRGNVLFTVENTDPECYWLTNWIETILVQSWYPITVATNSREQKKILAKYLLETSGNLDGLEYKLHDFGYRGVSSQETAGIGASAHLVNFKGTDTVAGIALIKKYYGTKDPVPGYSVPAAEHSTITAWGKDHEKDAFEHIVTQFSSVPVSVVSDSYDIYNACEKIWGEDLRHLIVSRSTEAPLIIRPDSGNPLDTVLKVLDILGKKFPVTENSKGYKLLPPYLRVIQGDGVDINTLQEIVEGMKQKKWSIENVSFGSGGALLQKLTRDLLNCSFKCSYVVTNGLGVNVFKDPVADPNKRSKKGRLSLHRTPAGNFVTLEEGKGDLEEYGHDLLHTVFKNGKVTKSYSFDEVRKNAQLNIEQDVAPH
# SH-SY5Y = assay: Cytotoxicity against human SH-SY5Y cells assessed as reduction in cell viability after 56 hrs by MTT assay; assay type: functional, cell-based; conditions: Homo sapiens, SH-SY5Y, 56 h; read-out: EC50
# [2] = target: Nicotinamide phosphoribosyltransferase (Homo sapiens, UniProt P43490); assay: Inhibition of NAMPT in human Jurkat T cells assessed as reduction in NAD levels; assay type: cell-based
# Nicotinamide phosphoribosyltransferase (Homo sapiens, UniProt P43490), sequence (P43490 whole entry): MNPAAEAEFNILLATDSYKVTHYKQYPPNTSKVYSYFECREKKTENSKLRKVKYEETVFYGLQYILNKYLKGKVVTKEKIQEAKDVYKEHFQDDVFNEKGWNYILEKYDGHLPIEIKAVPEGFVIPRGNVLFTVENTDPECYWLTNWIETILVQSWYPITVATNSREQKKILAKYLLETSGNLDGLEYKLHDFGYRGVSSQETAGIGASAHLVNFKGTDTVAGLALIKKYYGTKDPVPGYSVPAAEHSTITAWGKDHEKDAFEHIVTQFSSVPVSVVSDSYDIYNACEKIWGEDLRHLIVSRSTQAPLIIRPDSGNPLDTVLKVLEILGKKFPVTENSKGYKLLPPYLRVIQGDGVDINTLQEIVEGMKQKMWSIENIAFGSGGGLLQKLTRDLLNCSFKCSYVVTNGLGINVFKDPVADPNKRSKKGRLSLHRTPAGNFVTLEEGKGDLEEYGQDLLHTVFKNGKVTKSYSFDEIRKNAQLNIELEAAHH
# Liver [3] = assay: Stability in human liver microsomes after 60 mins by LC-ESI-MS analysis; assay type: ADME, microsome; conditions: 1 h
# Liver [4] = assay: Stability in Wistar Han rat liver microsomes after 60 mins by LC-ESI-MS analysis; assay type: ADME, microsome; conditions: 1 h
# [5] = Drug metabolism in Wistar Han rat liver microsomes assessed as mixed function oxidase mediated compound cleavage by measuring compound remaining after 60 mins in presence of NADPH-regenerating system by LC-UV analysis; assay type: ADME; conditions: read-out: Stability
# How it was run: (§1)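 Substrate at 50 μM final, with rat or human liver microsomes at 1.0 mg/ml protein, in 50 mM Tris-HCl pH 7.4. Mix held 3.3 mM MgCl2, 1% acetonitrile and an NADPH-regenerating system (1.3 mM β-NADP, 3.3 mM glucose 6-phosphate, 0.4 U/ml G6PDH). Shaken 60 min at 37 °C, stopped with ice-cold acetonitrile. LC-UV gave % residual substrate versus a no-microsome control, mean of two replicates.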
# [6] = Drug metabolism in human liver microsomes assessed as mixed function oxidase mediated compound cleavage by measuring compound remaining after 60 mins in presence of NADPH-regenerating system by LC-UV analysis; assay type: ADME; conditions: read-out: Stability; how it was run: as §1
# [7] = Drug metabolism in Wistar Han rat liver microsomes assessed as mixed function oxidase mediated compound degradation after 60 mins in presence of NADPH-regenerating system by LC-UV analysis; assay type: ADME; conditions: 1 h; how it was run: as §1
# [8] = Drug metabolism in human liver microsomes assessed as mixed function oxidase mediated compound degradation after 60 mins in presence of NADPH-regenerating system by LC-UV analysis; assay type: ADME; conditions: 1 h; how it was run: as §1
# Liver [9] = assay: Drug metabolism in Wistar Han rat liver microsomes assessed as pyridine N-oxidation after 60 mins in presence of NADPH-regenerating system by LC-UV analysis; assay type: ADME, microsome; conditions: 1 h
# How it was run: (§2)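 Metabolites were characterized by LC-ESI-MSn on supernatants of 60 min, 37 °C incubations. Each used 50 μM substrate with rat or human liver microsomes (1.0 mg/ml protein) in 50 mM Tris-HCl pH 7.4 with 3.3 mM MgCl2, 1% acetonitrile and an NADPH-regenerating system. Reactions were quenched with cold acetonitrile and centrifuged.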
# Liver [10] = assay: Drug metabolism in human liver microsomes assessed as pyridine N-oxidation after 60 mins in presence of NADPH-regenerating system by LC-UV analysis; assay type: ADME, microsome; conditions: 1 h; how it was run: as §2
# [11] = Half life in athymic Nu/Nu Harlan mouse at 10 mg/kg, iv administered as single dose up to 24 hrs by LC-ESI-MS analysis; assay type: ADME, organism-based; conditions: in vivo
# [12] = AUC in athymic Nu/Nu Harlan mouse at 10 mg/kg, iv administered as single dose up to 24 hrs by LC-ESI-MS analysis; assay type: ADME, organism-based; set-up: time < 24 hr, dose 10 mg/kg, route intravenous; conditions: in vivo
# [13] = Clearance in athymic Nu/Nu Harlan mouse at 10 mg/kg, iv administered as single dose up to 24 hrs by LC-ESI-MS analysis; assay type: ADME, organism-based; conditions: in vivo
# [14] = Volume of distribution in athymic Nu/Nu Harlan mouse at 10 mg/kg, iv administered as single dose up to 24 hrs by LC-ESI-MS analysis; assay type: ADME, organism-based; conditions: in vivo
# Mus musculus [15] = assay: Drug metabolism in athymic Nu/Nu Harlan mouse blood assessed as N-oxide metabolite formation at 10 mg/kg, iv administered as single dose up to 24 hrs by LC-ESI-MS analysis; assay type: ADME, organism-based; conditions: in vivo
# [16] = Apparent aqueous solubility of the compound; assay type: physicochemical; conditions: buffer
# How it was run: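 Kinetic solubility was measured by filtration. Compound from a 10 mM DMSO stock was diluted in PBS pH 7.4 to nominal 500 and 200 μM, shaken 90 min at room temperature and filtered. Filtrate was diluted 4:1 with acetonitrile and absorbance read at 260/280 nm. Concentration came from a calibration curve (3.13–500 μM in 80:20 PBS/acetonitrile, 5% DMSO; r2 >0.85) × 1.25. Run in duplicate.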
# A2780 [17] = assay: Cytotoxicity against human A2780 cells assessed as reduction in cell viability; assay type: functional, cell-based
# A2780 [18] = assay: Antitumor activity against human A2780 cells xenografted in athymic nu/nu Harlan mouse assessed as reduction in tumor growth at 10 mg/kg, ip bid administered for 8 consecutive days; assay type: functional, organism-based
# Mus musculus [19] = assay: Toxicity in athymic nu/nu Harlan mouse xenografted with human A2780 cells assessed as body weight loss at 10 mg/kg, ip bid administered for 8 consecutive days measured through out study; assay type: organism-based; conditions: in vivo
# Fibrosarcoma cell = assay: Antitumor activity against mouse fibrosarcoma cells allografted in athymic nu/nu Harlan mouse
# Mammary cancer cell = assay: Antitumor activity against mouse mammary cancer cells allografted in athymic nu/nu Harlan mouse
# Mus musculus [20] = assay: In vivo inhibition of NAMPT in DNBS-induced BALB/c mouse colitis model assessed as reduction in loss of body weight at 20 mg/kg, ip bid administered for 3 days post DNBS challenge; assay type: functional, organism-based
# Mus musculus [21] = assay: In vivo inhibition of NAMPT in DNBS-induced BALB/c mouse colitis model assessed as reduction in mucosal congestion at 20 mg/kg, ip bid administered for 3 days post DNBS challenge; assay type: functional, organism-based
# Mus musculus [22] = assay: In vivo inhibition of NAMPT in DNBS-induced BALB/c mouse colitis model assessed as reduction in erosion at 20 mg/kg, ip bid administered for 3 days post DNBS challenge; assay type: functional, organism-based
# Mus musculus [23] = assay: In vivo inhibition of NAMPT in DNBS-induced BALB/c mouse colitis model assessed as reduction in hemorrhagic ulcerations at 20 mg/kg, ip bid administered for 3 days post DNBS challenge; assay type: functional, organism-based
# Mus musculus [24] = assay: Downregulation of NAMPT expression in DNBS-induced BALB/c mouse colitis model at 20 mg/kg, ip bid administered for 3 days post DNBS challenge by Western blot analysis; assay type: functional, organism-based
# Mus musculus [25] = assay: In vivo inhibition of NAMPT in DNBS-induced BALB/c mouse colitis model assessed as reduction in neutrophil infiltration by measuring myeloperoxidase levels at 20 mg/kg, ip bid administered for 3 days post DNBS challenge by ELISA; assay type: functional, organism-based
# Mus musculus [26] = assay: Antiinflammatory activity of DSS-induced […] mouse colitis model assessed as reduction in loss of body weight at 20 mg/kg administered daily for 7 days post DSS challenge; assay type: functional, organism-based
# Mus musculus [27] = assay: Antiinflammatory activity of DSS-induced […] mouse colitis model assessed as disease activity index at 20 mg/kg administered daily for 7 days post DSS challenge (reference value: 6); assay type: functional
# Mus musculus [28] = assay: Antiinflammatory activity of DSS-induced […] mouse colitis model assessed as improved general condition at 20 mg/kg administered daily for 7 days post DSS challenge; assay type: functional, organism-based
# Mus musculus [29] = assay: Antiinflammatory activity of DSS-induced […] mouse colitis model assessed as reversion of changes in colon length at 20 mg/kg administered daily for 7 days post DSS challenge; assay type: functional, organism-based
# Mus musculus [30] = assay: Antiinflammatory activity of DSS-induced […] mouse colitis model assessed as reduction in neutrophil infiltration by measuring myeloperoxidase levels at 20 mg/kg administered daily for 7 days post DSS challenge by ELISA; assay type: functional, organism-based
# Liver [31] = assay: Drug metabolism in human liver microsomes assessed as compound hydrolysis by measuring 2-aminobiphenyl formation after 60 mins by LC-ESI-MS analysis; assay type: ADME, microsome; conditions: 1 h
# How it was run: (§3)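 Hydrolytic metabolites were identified by LC-ESI-MSn after 60 min at 37 °C. Incubations used 50 μM substrate with rat or human liver microsomes (1.0 mg/ml) in 50 mM Tris-HCl pH 7.4, 3.3 mM MgCl2 and 1% acetonitrile. Samples without the NADPH-regenerating system were also run, and residual substrate in them was measured.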
# Liver [32] = assay: Drug metabolism in human liver microsomes assessed as compound hydrolysis by measuring 8-(4-(pyridin-3-yl)-1H-1,2,3-triazol-1-yl)octanoic acid formation after 60 mins by LC-ESI-MS analysis; assay type: ADME, microsome; how it was run: as §3
# Liver [33] = assay: Drug metabolism in Wistar Han rat liver microsomes assessed as compound hydrolysis by measuring 2-aminobiphenyl formation after 60 mins by LC-ESI-MS analysis; assay type: ADME, microsome; conditions: 1 h; how it was run: as §3
# Liver [34] = assay: Drug metabolism in Wistar Han rat liver microsomes assessed as compound hydrolysis by measuring 8-(4-(pyridin-3-yl)-1H-1,2,3-triazol-1-yl)octanoic acid formation after 60 mins by LC-ESI-MS analysis; assay type: ADME, microsome; how it was run: as §3
# Liver [35] = assay: Drug metabolism in human liver microsomes assessed as aliphatic hydroxylation of paraffin linkers by LC-ESI-MS or LC-UV analysis; assay type: ADME, microsome; how it was run: as §2
# [36] = Stability in Wistar Han rat liver microsomes assessed as mixed function oxidase mediated compound cleavage after 60 mins in presence of NADPH-regenerating system by LC-UV analysis; assay type: ADME; conditions: 1 h; how it was run: as §1
# Liver [37] = assay: Stability in human liver microsomes assessed as mixed function oxidase mediated compound cleavage after 60 mins in presence of NADPH-regenerating system by LC-UV analysis; assay type: ADME, microsome; conditions: 1 h; how it was run: as §1
# Liver [38] = assay: Drug metabolism in human liver microsomes assessed as aromatic hydroxylation of biphenyl moiety by LC-ESI-MS or LC-UV analysis; assay type: ADME, microsome; how it was run: as §2
# Liver [39] = assay: Drug metabolism in human liver microsomes assessed as oxidative N-dealkylation by LC-ESI-MS or LC-UV analysis; assay type: ADME, microsome; how it was run: as §2
# Liver [40] = assay: Drug metabolism in Wistar Han rat liver microsomes assessed as aliphatic hydroxylation of paraffin linkers by LC-ESI-MS or LC-UV analysis; assay type: ADME, microsome; how it was run: as §2
# Liver [41] = assay: Drug metabolism in Wistar Han rat liver microsomes assessed as aromatic hydroxylation of biphenyl moiety by LC-ESI-MS or LC-UV analysis; assay type: ADME, microsome; how it was run: as §2
# Liver [42] = assay: Drug metabolism in Wistar Han rat liver microsomes assessed as oxidative N-dealkylation by LC-ESI-MS or LC-UV analysis; assay type: ADME, microsome; how it was run: as §2
Structure (SMILES),IC50 [1] [nM],EC50 (SH-SY5Y) [nM],IC50 [2] [nM],Stability (Liver [3]),Stability (Liver [4]),remaining at 1 h [5] [%],remaining at 1 h [6] [%],Drug metabolism (Liver [9]),Drug metabolism (Liver [10]),half-life [11] [h],AUC at 24 h [12] [ng·h/mL],clearance [13] [mL/min/kg],Vd [14] [L/kg],Drug metabolism (Mus musculus [15]),solubility [16],IC50 (A2780 [17]) [nM],inhibition (A2780 [18]),Activity (Mus musculus [19]),Activity (Fibrosarcoma cell),Activity (Mammary cancer cell),also measured
c1ccc(-c2ccccc2OCCCCCCn2cc(-c3cccnc3)nn2)cc1,3.8,5.2,6.7,Stable,Stable,31,49,Metabolite_Detected,Metabolite_Detected,1.89,859,194,31.8,Metabolite_Notdetected,Insoluble,3,Active,Non-Toxic,Active,Active,Drug metabolism [7]: Metabolite_Detected; Drug metabolism [8]: Metabolite_Detected; inhibition (Mus musculus [20]): Active; inhibition (Mus musculus [21]): Active; inhibition (Mus musculus [22]): Active; inhibition (Mus musculus [23]): Active; inhibition (Mus musculus [24]): Active; inhibition (Mus musculus [25]): Active; Activity (Mus musculus [26]): Active; Activity_index (Mus musculus [27]): 2.5; Activity (Mus musculus [28]): Active; Activity (Mus musculus [29]): Active; Activity (Mus musculus [30]): Active
O=C(CCCCCCCn1cc(-c2cccnc2)nn1)Nc1ccccc1-c1ccccc1,–,–,–,–,–,26,45,–,–,–,–,–,–,–,–,–,–,–,–,–,Drug metabolism (Liver [31]): Metabolite_Detected; Drug metabolism (Liver [32]): Metabolite_Detected; Drug metabolism (Liver [33]): Metabolite_Detected; Drug metabolism (Liver [34]): Metabolite_Detected
O=C(NCCCCCCCn1cc(-c2cccnc2)nn1)c1ccccc1-c1ccccc1,3.1,5.8,4.9,Stable,Stable,45,88,–,–,–,–,–,–,–,–,–,–,–,–,–,Drug metabolism (Liver [35]): Metabolite_Detected; Stability [36]: Stable; Stability (Liver [37]): Stable; Drug metabolism (Liver [38]): Metabolite_Detected; Drug metabolism (Liver [39]): Metabolite_Detected; Drug metabolism (Liver [40]): Metabolite_Detected; Drug metabolism (Liver [41]): Metabolite_Detected; Drug metabolism (Liver [42]): Metabolite_Detected
O=C(/C=C/c1cccnc1)NCCCCC1CCN(C(=O)c2ccccc2)CC1 [DAPORINAD],4.9,3.4,–,Stable,Stable,62,92,Metabolite_Detected,Metabolite_Detected,0.37,6470,22.8,0.8,Metabolite_Detected,Soluble,4.2,Active,Non-Toxic,Active,Active,Stability [36]: Stable; Stability (Liver [37]): Stable; inhibition (Mus musculus [20]): Active; inhibition (Mus musculus [21]): Active; inhibition (Mus musculus [22]): Active; inhibition (Mus musculus [23]): Active; inhibition (Mus musculus [24]): Active; inhibition (Mus musculus [25]): Active
